From PubChem BioAssay
CHT PAM = allosterically activates the human high affinity choline transporter; B-score at 10 µM; AID 488977; CHT-expressing cells, membrane potential dye, choline EC20; hits give high values; LV-AA mutant CHT in HEK293 cells; Q9GZV3; hit rate 0.49% among 310,000;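 active means initial fluorescence not abnormally high and integrated response B-score, plate-corrected, over 3 SD above library mean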
Target sequence (Q9GZV3 whole entry, looked up): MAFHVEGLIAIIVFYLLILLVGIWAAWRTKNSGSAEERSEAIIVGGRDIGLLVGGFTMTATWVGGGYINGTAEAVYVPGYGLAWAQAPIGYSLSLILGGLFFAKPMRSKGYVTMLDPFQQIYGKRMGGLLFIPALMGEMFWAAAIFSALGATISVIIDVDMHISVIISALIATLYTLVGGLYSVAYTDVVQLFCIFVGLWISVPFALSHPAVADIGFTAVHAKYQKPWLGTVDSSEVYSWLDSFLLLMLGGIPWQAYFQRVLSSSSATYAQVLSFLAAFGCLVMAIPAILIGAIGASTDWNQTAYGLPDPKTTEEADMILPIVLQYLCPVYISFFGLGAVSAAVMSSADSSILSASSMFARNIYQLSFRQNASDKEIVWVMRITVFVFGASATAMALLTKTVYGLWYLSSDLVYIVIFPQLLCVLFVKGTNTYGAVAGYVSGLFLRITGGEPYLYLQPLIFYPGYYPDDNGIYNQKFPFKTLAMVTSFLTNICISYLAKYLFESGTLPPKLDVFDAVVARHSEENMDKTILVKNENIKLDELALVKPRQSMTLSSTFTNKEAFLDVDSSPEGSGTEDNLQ
CHT block = inhibits the human high affinity choline transporter | CHT-expressing cells, membrane potential dye, choline response; hits give low values | B-score at 10 µM | hit rate 0.86% among 310,000 | AID 488975;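 active means B-score over 3 SD under the library average, and starting fluorescence ratio not unusually high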;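 further: choline stimulus applied at its EC90 after an EC20 pre-addition; B-score computed on integrated fluorescence ratio after choline addition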
T cruzi inh = blocks replication of Trypanosoma cruzi; T. cruzi beta-gal in NIH3T3, luminescence, 90 h; inhibition, % (concentration not given with the values); hit rate 1.4% among 300,000; AID 1885;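 active means mean inhibition across valid replicates above about 55%, limit read from the data; inconclusive means mean below that limit but half or more replicates reach it; inactive means mean below it, under half of replicates reach it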;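 further: signal also drops with host cell toxicity which is not excluded here; higher percent means less beta-gal luminescence so fewer parasites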
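assay system = mouse NIH/3T3 fibroblasts infected with β-gal-expressing T. cruzi Tulahuen C4 | input = 5,000 NIH/3T3 host cells per well | buffer or medium = DMEM plus 2% FBS | timing = 3 h host attachment, then at least 90 h co-culture | measured by = GalScreen luminescence, 60 min | evaluation = luminescence reflecting intracellular parasite burden, expressed as percent inhibition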
PolyA inhibitor = yeast polyadenylation inhibition; S. cerevisiae SKY197-pL101 polyadenylation reporter, beta-gal luminescence; efflux-impaired pdr1/pdr3 knockout yeast; score 100 = 6 SD above DMSO; activity score, % at 12 µM; hit rate 0.02% among 300,000; AID 1875;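 active means lowest replicate activity score at least 50, where 100 means six control SD above control mean; inconclusive means lowest score under 50 but half or more replicates reach 50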;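 further: yeast exposed to compound for 9 h at 30 °C; higher score means more reporter readthrough which indicates perturbed polyadenylation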
CHT act confirm = human CHT activation, confirmatory screen. CHT-expressing cells, membrane potential dye fluorescence (FDSS); % of choline EC20–EC90 response window; HEK293 expressing CHT LV-AA mutant; choline added at its EC20. shares compounds with CHT PAM. activation, % at 10 µM. hit rate 91% among 2,500;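 active means primary screen active, with duplicate mean activation above negative control mean plus 3 SD, cut at about 11% in these data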
HEK293 MP dye = activity in parental HEK293 cells lacking CHT | shares compounds with CHT PAM | membrane potential dye fluorescence (FDSS); measured after EC20 choline addition | ratio readout change at 10 µM, hits read low | hit rate 62% among 2,500 | AID 623908;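 active means duplicate-averaged ratio beyond 3 SD from buffer wells, up or down, though filed actives are nearly all decreases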
A number is an active result. In the library only some 2.6% were active in any assay of this set; here they are far more common.

`CSCC[C@H](NC(=O)[C@@H]1CSC2c3ccccc3C(=O)N21)C(=O)N1CCC[C@H]1CO` (stereo not given in full) gave CHT PAM inactive, CHT block inactive, T cruzi inh inactive and PolyA inhibitor inactive.
For Cc1sc2nc3ccc(NCc4ccco4)nn3c(=O)c2c1C the results were CHT PAM 6.6, CHT block inactive, T cruzi inh inactive, PolyA inhibitor inactive, CHT act confirm 12 and HEK293 MP dye -37.
Screening CCOC(=O)CSc1nc2sc3c(c2c(=O)n1C1CCCCC1)CCN(C)C3 returned CHT PAM 8.1, CHT block inactive, T cruzi inh 57, PolyA inhibitor inactive, CHT act confirm 27 and HEK293 MP dye -29.
Screening Cc1cc(C)c2c(n1)nn1c(NCCOCCO)cc(C)nc21 returned CHT PAM 8.5, CHT block inactive, T cruzi inh inactive, PolyA inhibitor inactive, CHT act confirm 75 and HEK293 MP dye -63.
Screening COc1ccc(C(=O)C2CCCN(Cc3ccc4nonc4c3)C2)cc1F (stereo not given) returned CHT PAM inactive, CHT block inactive, T cruzi inh inactive and PolyA inhibitor inactive.
`Cc1ccc(-c2nc(NCc3ccco3)c3ccccc3n2)cc1` gave CHT PAM inactive, CHT block inactive, T cruzi inh inactive and PolyA inhibitor inactive.
Screening CC1(C)C(=O)Nc2ccccc2N1C(=O)COC(=O)c1ccc(Cl)c(S(=O)(=O)NCc2ccccc2)c1 returned CHT PAM inactive, CHT block inactive, T cruzi inh inactive, PolyA inhibitor inactive, CHT act confirm 12 and HEK293 MP dye inactive.
Screening Cc1ccc(C)c(NS(=O)(=O)c2cc(C(=O)NCc3ccccn3)ccc2C)c1 returned CHT PAM inactive, CHT block inactive, T cruzi inh inactive and PolyA inhibitor inactive.
Cc1cc(N2CCOCC2)nc2ccc(NC(=O)CCC(=O)N3CCC(C)CC3)cc12 was read as CHT PAM inactive, CHT block inactive, T cruzi inh inactive and PolyA inhibitor inactive.
Screening c1ccc(CN2CCC(Nc3nc(-c4cccs4)nc4ccccc34)CC2)cc1 returned CHT PAM inactive, CHT block inactive, T cruzi inh inactive, PolyA inhibitor inactive, CHT act confirm 23 and HEK293 MP dye -48.
For CC(Sc1ccccc1)C(=O)N/N=C/c1ccccc1 (stereo not given) the results were CHT PAM inactive, CHT block inactive, T cruzi inh inactive and PolyA inhibitor inactive.
O=C(COc1ccc2c(-c3ccccc3)cc(=O)oc2c1)Nc1ccc(CCO)cc1 was read as CHT PAM inactive, CHT block inactive, T cruzi inh inactive and PolyA inhibitor inactive.
Nc1c(C(=O)NCc2ccc3c(c2)OCO3)c2nc3ccccc3nc2n1CCCN1CCOCC1 was read as CHT PAM 7.4, CHT block inactive, T cruzi inh inactive, PolyA inhibitor inactive, CHT act confirm 12 and HEK293 MP dye inactive.
Screening CCOc1ccc(N(C)S(=O)(=O)c2ccc3[nH]cc(C(=O)NCC(OC)OC)c(=O)c3c2)cc1 returned CHT PAM inactive, CHT block inactive, T cruzi inh inactive, PolyA inhibitor inactive, CHT act confirm 21 and HEK293 MP dye inactive.
`CN1CCN(Cc2nc3c(c(=O)n(C)c(=O)n3C)n2CCCc2ccccc2)CC1` gave CHT PAM 8, CHT block inactive, T cruzi inh inactive, PolyA inhibitor inactive, CHT act confirm 48 and HEK293 MP dye -36.
`CCOc1ccc(NC(=O)CN(C)C(=O)c2c(C)nn(-c3ccccc3)c2Cl)cc1OCC` gave CHT PAM inactive, CHT block inactive, T cruzi inh inactive and PolyA inhibitor inactive.
For COc1ccc2nc(C)cc(N3CCOCC3)c2c1 the results were CHT PAM inactive, CHT block inactive, T cruzi inh inactive, PolyA inhibitor inactive, CHT act confirm 68 and HEK293 MP dye -81.
Cc1cc(OCC(=O)NCCCn2ccnc2)c2c(C)cc(=O)oc2c1 was read as CHT PAM 7.1, CHT block inactive, T cruzi inh inactive, PolyA inhibitor inactive, CHT act confirm 65 and HEK293 MP dye -56.
CN(C)S(=O)(=O)c1ccc2nc(NC(=O)c3cccnc3)sc2c1 was read as CHT PAM inactive, CHT block inactive, T cruzi inh inactive and PolyA inhibitor inactive.
Screening COc1ccc(C2Nc3ccccc3C(=O)N2c2ccc(C)cc2)cc1Cn1nnc2ccccc21 (stereo not given) returned CHT PAM inactive, CHT block inactive, T cruzi inh inactive, PolyA inhibitor inactive, CHT act confirm 10 and HEK293 MP dye inactive.
`O=C(Nc1ccc(-n2cnnn2)cc1)C1CCCN1C(=O)NC1CCCCC1` (stereo not given) gave CHT PAM inactive, CHT block inactive, T cruzi inh inactive and PolyA inhibitor inactive.
For CC1CCN(CCCNC(=O)c2ccc(CSCc3cccc(Cl)c3)o2)CC1 the results were CHT PAM 8.3, CHT block inactive, T cruzi inh inactive, PolyA inhibitor inactive, CHT act confirm 49 and HEK293 MP dye -35.
O=C1/C(=C\c2ccc(Br)cc2)SC(=S)N1NS(=O)(=O)c1ccccc1 was read as CHT PAM inactive, CHT block inactive, T cruzi inh inactive and PolyA inhibitor inactive.
CN(C)S(=O)(=O)c1cccc(NC(=O)COC(=O)c2ccc(Br)o2)c1 was read as CHT PAM inactive, CHT block inactive, T cruzi inh inactive and PolyA inhibitor inactive.
O=[N+]([O-])c1ccc(-c2nc(-c3ccncc3)no2)cc1 was read as CHT PAM inactive, CHT block inactive, T cruzi inh inactive, PolyA inhibitor inactive, CHT act confirm 26 and HEK293 MP dye -36.
Screening CCOC(=O)N1CCN(CC(=O)Nc2nc3ccc(OC)cc3s2)CC1 returned CHT PAM inactive, CHT block inactive, T cruzi inh inactive and PolyA inhibitor inactive.
`CCCCNC(=O)CCC(=O)Nc1ccc2nc(N3CCC(C)CC3)cc(C)c2c1` gave CHT PAM inactive, CHT block inactive, T cruzi inh inactive, PolyA inhibitor inactive, CHT act confirm 38 and HEK293 MP dye -35.
Screening CCN1CCN(c2cc(C)c3cc(NC(=S)NCc4cccs4)ccc3n2)CC1 returned CHT PAM inactive, CHT block inactive, T cruzi inh inactive, PolyA inhibitor inactive, CHT act confirm 21 and HEK293 MP dye -41.
Screening CCOc1cccc2sc(N(CCN(C)C)C(=O)c3ccc4ccccc4c3)nc12 returned CHT PAM 9.55, CHT block inactive, T cruzi inh inactive, PolyA inhibitor inactive, CHT act confirm 25.1 and HEK293 MP dye -78.3.
`CCCc1cc(=O)oc2cc(OC(=O)CN3C(=O)NC4(CCCC4)C3=O)ccc12` gave CHT PAM inactive, CHT block inactive, T cruzi inh inactive and PolyA inhibitor inactive.
`Cc1csc2cc(-c3cccc([N+](=O)[O-])c3)c(-c3cccc([N+](=O)[O-])c3)c[n+]12` gave CHT PAM 9.3, CHT block inactive, T cruzi inh inactive, PolyA inhibitor inactive, CHT act confirm 86 and HEK293 MP dye -87.
For Cn1cccc/c1=N\c1cccc[n+]1C the results were CHT PAM inactive, CHT block inactive, T cruzi inh inactive, PolyA inhibitor inactive, CHT act confirm 67 and HEK293 MP dye -56.
